Measurements reported in ChEMBL document CHEMBL4229550, “An antimycobacterial pleuromutilin analogue effective against dormant bacilli” (Bioorg Med Chem, 2018).
pIC50: −log10 of the molar value. Values after ≈ are worked out from the molar mass of the structure shown. Active and inactive are the calls of the source. The rule behind the calls is not given here.

Key:
[1] = system: Mycobacterium tuberculosis; assay: Antibacterial activity against Mycobacterium tuberculosis Erdman infected in Balb/c mouse assessed as reduction in bacterial load in lungs at administered po for 3 weeks starting from 10 days post infection measured on day 21 post infection; assay type: functional, organism-based; conditions: Erdman = ATCC 35801
Method in brief: (§1)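 Female BALB/c mice, 7–8 weeks old, are aerosol-infected with Mtb Erdman. From day 10 they receive oral gavage in water for three weeks, in groups of 5. Lungs and spleens are harvested at day 21 post-infection and plated for CFU. Efficacy is the log10 reduction in lung burden versus untreated (vehicle) controls.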

[2] = system: Mycobacterium tuberculosis; assay: Antibacterial activity against Mycobacterium tuberculosis; assay type: functional; conditions: read-out: MIC100
Method in brief: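 Mtb H37Rv grown in 7H9/OADC at 37 °C with shaking to OD600 0.5. The 0.5-OD culture is exposed aerobically to serial dilutions for 15 days at 37 °C. Resazurin (0.02% stock) is then added for 4 h at 37 °C with shaking.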

[3] = Half life in Balb/c mouse at 30 mg/kg, po; assay type: ADME, organism-based; conditions: in vivo
Method in brief: (§2)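 Single 30 mg/kg oral dose in six BALB/c mice; serum half-life and tmax are derived from the concentration–time profile.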

[4] = Solubility in water at 10 mg after 24 hrs by HPLC analysis; assay type: physicochemical
Bacillus subtilis = assay: Antibacterial activity against Bacillus subtilis ATCC 6051 incubated for 24 hrs under aerobic condition by MABA; assay type: functional; conditions: ATCC 6051, 24 h, read-out: MIC100
Method in brief: (§3)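 Mid-log cultures at OD 0.5 were exposed to serial dilutions under aerobic conditions at 37 °C for 24 h. Resazurin was then added from a 0.08% stock for 1 h. MIC100 was the lowest concentration where the dye stayed blue (pink means growth). Absorbance was also read at 570 and 600 nm.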

[5] = Half life in Balb/c mouse at 3 mg/kg, iv; assay type: ADME, organism-based; conditions: in vivo
Method in brief: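 Single 3 mg/kg IV dose in three BALB/c mice; serum half-life is derived from the concentration–time profile.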

Erythrocyte = assay: Hemolytic activity in sheep erythrocytes after 2 hrs; assay type: ADME, cell-based; conditions: Ovis aries
Method in brief: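 Washed heparinized sheep erythrocytes at 3% in buffer pH 7.4 were treated with 2–200 µg/mL for 2 h at 37 °C with gentle shaking. Triton X-100 (0.01–1%) was the positive control and PEG:H2O diluent the negative control. Released hemoglobin was read at OD540 and % hemolysis calculated against both controls.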

Streptococcus salivarius = assay: Bactericidal activity against Streptococcus salivarius ATCC 6301 incubated for 24 hrs under aerobic condition by MABA; assay type: functional; conditions: ATCC 6301, 24 h
[6] = Tmax in Balb/c mouse at 30 mg/kg, po; assay type: ADME, organism-based; conditions: in vivo; method in brief: as §2
[7] = Cmax in Balb/c mouse lung at 30 mg/kg, po; assay type: ADME, organism-based; parameters: dose 30 mg/kg, route oral
[8] = Apparent permeability from basolateral to apical side in human Caco2 cells at 10 uM after 2 hrs by LC-MS/MS analysis; assay type: ADME, cell-based; conditions: caco-2, 2 h
Staphylococcus aureus [9] = assay: Antibacterial activity against Staphylococcus aureus BAA 2094 incubated for 24 hrs under aerobic condition by MABA; assay type: functional; conditions: BAA 2094, 24 h, read-out: MIC100
Method in brief: (§4)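 Resazurin was then added from a 0.08% stock for 1 h. MIC100 was the lowest concentration where the dye stayed blue (pink means growth). Absorbance was also read at 570 and 600 nm.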

Acinetobacter baumannii [10] = assay: Bactericidal activity against Acinetobacter baumannii ATCC 19606 incubated for 24 hrs under aerobic condition by MABA; assay type: functional; conditions: ATCC 19606 = CIP 70.34 = JCM 6841, 24 h
[11] = Selectivity index, ratio of IC50 for African green monkey Vero cells to MIC100 for replicating Mycobacterium tuberculosis H37Rv by MABA; assay type: toxicity; conditions: read-out: Selectivity Index
Method in brief: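 Vero cells are cultured in EMEM with 10% FBS and exposed for 72 h to 0.78–200 µg/mL. Medium is switched to phenol-red-free EMEM, MTT is added, and formazan is read at 570 nm to give IC50. The selectivity index is Vero IC50 divided by the MABA MIC.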

Escherichia coli [12] = assay: Inhibition of protein translation/transcription in Escherichia coli S30 cell extract using circular DNA with pBESTluc after 60 mins by luciferase reporter gene assay; assay type: functional; conditions: 1 h
Method in brief: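 E. coli S30 circular-DNA coupled transcription/translation kit with the pBESTluc template (firefly luciferase under the tac promoter). S30 extract, amino acids and premix are combined with compound in DMSO, and the reaction is started with DNA. Incubation is 60 min at 37 °C, stopped on ice, then luciferase luminescence is read.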

[13] = AUC (0 to infinity) in Balb/c mouse at 3 mg/kg, iv; assay type: ADME, organism-based; parameters: dose 3 mg/kg, route intravenous, time infinity; conditions: in vivo
Method in brief: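 Single IV dose of 3 mg/kg in BALB/c mice (n = 3). Serum concentration-time data were used to derive t1/2, Cmax and AUC over 0–24 h and to infinity.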

Staphylococcus aureus [14] = assay: Bactericidal activity against Staphylococcus aureus BAA 44 incubated for 24 hrs under aerobic condition by MABA; assay type: functional; conditions: BAA 44, 24 h
[15] = system: Mycobacterium tuberculosis; assay: Antibacterial activity against Mycobacterium tuberculosis Erdman infected in Balb/c mouse assessed as reduction in bacterial load in lungs at 200 mg/kg, po for 3 weeks starting from 10 days post infection measured on day 21 post infection; assay type: functional, Erdman = ATCC 35801; method in brief: as §1
[16] = system: Mycobacterium tuberculosis; assay: Bactericidal activity against non-replicating Mycobacterium tuberculosis CDC1551 expressing tdTomato infected in mouse J774A.1 cells at 2 times MIC up to 72 hrs by DAPI staining based fluorescence microscopic method; assay type: functional, organism-based
Method in brief: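 J774A.1 macrophages are seeded at 1×10^5 cells/well in chamber slides and infected with tdTomato-expressing Mtb CDC1551 at MOI ≈10. […] Imaging is by fluorescence confocal microscopy.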

Escherichia coli [17] = assay: Antibacterial activity against Escherichia coli ATCC 10798 incubated for 24 hrs under aerobic condition by MABA; assay type: functional; conditions: ATCC 10798, 24 h, read-out: MIC100; method in brief: as §3
[18] = Cmax in Balb/c mouse serum at 30 mg/kg, po; assay type: ADME, organism-based; parameters: dose 30 mg/kg, route oral
Method in brief: (§5)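 Single oral dose of 30 mg/kg in BALB/c mice (n = 6). Serum PK parameters were t1/2, tmax, Cmax and AUC over 0–24 h and to infinity. Oral bioavailability F was calculated against the 3 mg/kg IV dose.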

Streptococcus pneumoniae [19] = assay: Antibacterial activity against Streptococcus pneumoniae ATCC 6301 incubated for 24 hrs under aerobic condition by MABA; assay type: functional; conditions: ATCC 6301, 24 h, read-out: MIC100; method in brief: as §3
Acinetobacter baumannii [20] = assay: Antibacterial activity against Acinetobacter baumannii ATCC 19606 incubated for 24 hrs under aerobic condition by MABA; assay type: functional; conditions: ATCC 19606 = CIP 70.34 = JCM 6841, 24 h, read-out: MIC100; method in brief: as §3
[21] = system: Mycolicibacterium smegmatis; assay: Antibacterial activity against Mycobacterium smegmatis ATCC 607 incubated for 48 hrs under aerobic condition by MABA; assay type: functional; conditions: ATCC 607, 48 h, read-out: MIC100
Method in brief: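 Mid-log culture at OD 0.5 was incubated with serial dilutions aerobically at 37 °C for 48 h. Resazurin was then added from a 0.08% stock for 1 h. MIC100 was the lowest concentration that stayed blue; absorbance was also read at 570/600 nm.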

[22] = Cmax in Balb/c mouse at 30 mg/kg, po; assay type: ADME, organism-based; parameters: dose 30 mg/kg, route oral; conditions: in vivo; method in brief: as §5
Streptococcus pneumoniae [23] = assay: Bactericidal activity against Streptococcus pneumoniae ATCC 6301 incubated for 24 hrs under aerobic condition by MABA; assay type: functional; conditions: ATCC 6301, 24 h
Staphylococcus aureus [24] = assay: Antibacterial activity against Staphylococcus aureus incubated for 24 hrs under aerobic condition by MABA; assay type: functional; conditions: read-out: MIC100; method in brief: as §4

Compound: CC[C@]1(C)C[C@@H](OC(=O)CSC(C)(C)CNC(=O)[C@H](N)CC(C)C)[C@]2(C)[C@H](C)CC[C@]3(CC[C@@H](O)[C@H]32)[C@@H](C)[C@@H]1O
- Activity [1]: Dose-dependent effect
- MIC [2]: < 6.25 mg/L
- half-life [3]: 4.02 h
- solubility [4]: 104.7 mg/mL (≈ 180000 µM)
- MIC (Bacillus subtilis): 25 mg/L (≈ 42.9 µM)
- half-life [5]: 9.98 h
- pIC50 (Erythrocyte): < 3.70
- MBC (Streptococcus salivarius): > 25 mg/L
- Tmax [6]: 0.83 h
- Cmax [7]: 6070 ng/g
- Papp [8]: 183 nm/s
- MIC (Staphylococcus aureus [9]): > 25 mg/L
- MBC (Acinetobacter baumannii [10]): 3.13 mg/L (≈ 5.37 µM)
- selectivity ratio [11]: 30.1
- IC50 (Escherichia coli [12]): 0.09 mg/L (≈ 0.154 µM)
- AUC(0-inf) [13]: 1.05 µg·h/mL
- MBC (Staphylococcus aureus [14]): > 25 mg/L
- log(activity) [15]: 0.47
- Activity [16]: Active
- MIC (Escherichia coli [17]): 12.5 mg/L (≈ 21.4 µM)
- Cmax [18]: 2.96 µg/mL
- MIC (Streptococcus pneumoniae [19]): 25 mg/L (≈ 42.9 µM)
- MIC (Acinetobacter baumannii [20]): 1.56 mg/L (≈ 2.68 µM)
- MIC [21]: 6.25 mg/L (≈ 10.7 µM)
- Cmax [22]: 1.34 µg/mL
- MBC (Streptococcus pneumoniae [23]): > 25 mg/L
- MIC (Staphylococcus aureus [24]): 0.78 mg/L (≈ 1.34 µM)
